Source: ChEMBL document CHEMBL1140564, “Macrocyclic ureas as potent and selective Chk1 inhibitors: an improved synthesis, kinome profiling, structure-activity relationships, and preliminary pharmacokinetics” (Bioorg Med Chem Lett, 2007)
Active and inactive are the calls of the source. No cut-off for these calls is given here.

Assays:
[1] = Cell cycle arrest in H1299 cells by accumulation at G2/M phase by FACS assay; type: functional, cell-based; conditions: Homo sapiens, NCI-H1299
[2] = tested on: NCI-H1299; test: Inhibition of doxorubicin-induced cell cycle arrest in H1299 cells at G2/M phase by FACS assay; type: functional, cell-based; conditions: Homo sapiens
Summary of the method: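 H1299 cells treated with 500 nM doxorubicin to induce G2/M arrest, with or without inhibitor at various concentrations, up to 10 μM. Cells stained with propidium iodide and DNA content analysed by FACS. EC50 for abrogation of the Dox-induced G2/M checkpoint.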

[3] = tested on: HeLa; test: Cytotoxicity against HeLa cells by MTS assay; type: functional, cell-based; conditions: Homo sapiens
[4] = target: T1, Serine/threonine-protein kinase Chk1 (Homo sapiens, UniProt O14757); test: Inhibition of Chk1
T1 sequence (O14757 whole entry): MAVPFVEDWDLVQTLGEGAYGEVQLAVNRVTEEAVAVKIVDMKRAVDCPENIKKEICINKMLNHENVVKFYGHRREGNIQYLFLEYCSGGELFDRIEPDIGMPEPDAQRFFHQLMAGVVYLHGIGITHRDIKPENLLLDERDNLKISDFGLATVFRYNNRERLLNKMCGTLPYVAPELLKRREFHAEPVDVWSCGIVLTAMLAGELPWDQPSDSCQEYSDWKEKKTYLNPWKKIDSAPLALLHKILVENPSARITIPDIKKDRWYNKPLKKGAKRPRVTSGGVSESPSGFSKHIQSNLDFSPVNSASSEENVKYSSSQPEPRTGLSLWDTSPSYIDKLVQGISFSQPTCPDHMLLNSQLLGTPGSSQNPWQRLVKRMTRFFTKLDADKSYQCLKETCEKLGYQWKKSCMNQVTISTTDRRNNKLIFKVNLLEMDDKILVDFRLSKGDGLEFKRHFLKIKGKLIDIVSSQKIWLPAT

[5] = AUC in mouse plasma at 10 mg/kg; type: ADME, organism-based; parameters: dose 10 mg/kg
Summary of the method: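 CD-1 mice received a single intraperitoneal dose of 10 mg/kg. Plasma drug levels were followed over time, and exposure was expressed as AUC in µmol h/L.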

Row | AUC [5] [µM·h] | SMILES | EC50 [1] [nM] | EC50 [2] [nM] | EC50 [3] [nM] | IC50 [4] [nM] | Activity [1] | Activity [2]
1 | – | N#Cc1ncc2nc1OCCCCOc1cc(OCCCN3CCOCC3)c(Cl)cc1NC(=O)N2 | > 10000 | > 10000 | 5000 | 1 | – | –
2 | – | N#Cc1ncc2nc1OC/C=C\COc1cc(N3CCOC3=O)c(Cl)cc1NC(=O)N2 | – | – | > 59300 | 10 | inactive | inactive
3 | – | CN(C)c1cc2c(cc1Cl)NC(=O)Nc1cnc(C#N)c(n1)OCCCCO2 | > 10000 | 540 | 54500 | 2 | – | –
4 | – | N#Cc1ncc2nc1OCCCCOc1cc(O)c(Cl)cc1NC(=O)N2 | – | – | > 59300 | 0.3 | inactive | inactive
5 | – | N#Cc1ncc2nc1OC/C=C\COc1cc(N(CCO)CCO)c(Cl)cc1NC(=O)N2 | – | – | 34100 | 1 | inactive | inactive
6 | – | CNc1cc2c(cc1Cl)NC(=O)Nc1cnc(C#N)c(n1)OCCCCO2 | > 10000 | > 10000 | > 59300 | 2 | – | –
7 | – | N#Cc1ncc2nc1OC/C=C\COc1cc(OCCO)c(Cl)cc1NC(=O)N2 | > 10000 | 1900 | > 59300 | 1 | – | –
8 | – | C[C@H](N)C(=O)Nc1cc2c(cc1Cl)NC(=O)Nc1cnc(C#N)c(n1)OC/C=C\CO2 | > 10000 | 90 | > 59300 | 3 | – | –
9 | – | N#Cc1ncc2nc1OC/C=C\COc1cc(NCc3cncs3)c(Cl)cc1NC(=O)N2 | > 10000 | 200 | 13600 | 4 | – | –
10 | – | N#Cc1ncc2nc1OC/C=C\COc1cc(NC(=O)c3ccncc3)c(Cl)cc1NC(=O)N2 | > 10000 | > 10000 | > 59300 | 6 | – | –
11 | – | N#Cc1ncc2nc1OCCCCOc1cc(N3CCOC3=O)c(Cl)cc1NC(=O)N2 | – | – | > 59300 | 6 | inactive | inactive
12 | – | N#Cc1ncc2nc1OC/C=C\COc1cc(OCCN3CCOCC3)c(Cl)cc1NC(=O)N2 | > 10000 | > 10000 | 14100 | 1 | – | –
13 | – | N#Cc1ncc2nc1OC/C=C\COc1cc(OCCCO)c(Cl)cc1NC(=O)N2 | – | – | > 59300 | 2 | inactive | inactive
14 | – | CCN(CC)c1cc2c(cc1Cl)NC(=O)Nc1cnc(C#N)c(n1)OCCCCO2 | > 10000 | > 10000 | > 59300 | 23 | – | –
15 | – | N#Cc1ncc2nc1OCCCCOc1cc(NC(=O)OCCN3CCOCC3)c(Cl)cc1NC(=O)N2 | > 10000 | > 10000 | > 59300 | 3 | – | –
16 | 1.5 | N#Cc1ncc2nc1OCCCCCOc1ccc(Cl)cc1NC(=O)N2 | – | – | – | – | – | –
17 | – | COCCCOc1cc2c(cc1Cl)NC(=O)Nc1cnc(C#N)c(n1)OCCCCO2 | – | – | 13900 | 3 | inactive | inactive
18 | – | N#Cc1ncc2nc1OCCCCOc1cc(OCCCO)c(Cl)cc1NC(=O)N2 | > 10000 | 2500 | > 59300 | 1 | – | –
